Results: ChEMBL document CHEMBL1817556, “Substituted lactam and cyclic azahemiacetals modulate Pseudomonas aeruginosa quorum sensing” (Bioorg Med Chem, 2011)
Each block holds one compound with its values, some of them ahead of it.

What was measured:
[1] = target: T1, Acyl-homoserine-lactone synthase (Pseudomonas aeruginosa (strain ATCC 15692 / PAO1 / 1C / PRS 101 / LMG12228)) (UniProt P33883); experiment: Modulation of Pseudomonas aeruginosa lacZ-fused lasI expressed in Escherichia coli DH5alpha co-expressing pBAD-lasR assessed as 3-oxo-C12-AHL-induced effect at 0.23 mM after 3 hrs by beta-galactosidase assay relative to control
T1 sequence (whole entry): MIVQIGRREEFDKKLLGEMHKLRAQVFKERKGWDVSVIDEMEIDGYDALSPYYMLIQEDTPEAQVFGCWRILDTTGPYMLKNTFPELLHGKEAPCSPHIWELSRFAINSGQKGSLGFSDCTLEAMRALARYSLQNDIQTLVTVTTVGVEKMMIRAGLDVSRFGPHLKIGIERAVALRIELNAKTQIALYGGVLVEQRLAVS
How it was run: (§1)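 E. coli DH5α carrying pSC11 (PlasI-lacZ translational fusion) and pJN105L (PBAD-lasR) was grown overnight in LB with ampicillin (100 μg/ml) and gentamicin (15 μg/ml), then diluted to OD600 0.150. Arabinose (0.2% w/v), 3-oxo-C12-AHL (2 μM) and test compound or DMSO were added. Cultures were shaken 3 h at 37 °C. β-Galactosidase activity was read in Miller units and expressed as % of the solvent sample. Triplicates per biological replicate, repeated at least twice; paired two-tailed t-test.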

[2] = target: T1, Acyl-homoserine-lactone synthase (Pseudomonas aeruginosa (strain ATCC 15692 / PAO1 / 1C / PRS 101 / LMG12228)); experiment: Modulation of Pseudomonas aeruginosa lacZ-fused lasI expressed in Escherichia coli DH5alpha co-expressing pBAD-lasR assessed as 3-oxo-C12-AHL-induced effect at 0.47 mM after 3 hrs by beta-galactosidase assay relative to control; how it was run: as §1
[3] = target: T1, Acyl-homoserine-lactone synthase (Pseudomonas aeruginosa (strain ATCC 15692 / PAO1 / 1C / PRS 101 / LMG12228)); experiment: Modulation of Pseudomonas aeruginosa lacZ-fused lasI expressed in Escherichia coli DH5alpha co-expressing pBAD-lasR assessed as 3-oxo-C12-AHL-induced effect at 0.70 mM after 3 hrs by beta-galactosidase assay relative to control; how it was run: as §1
[4] = target: T1, Acyl-homoserine-lactone synthase (Pseudomonas aeruginosa (strain ATCC 15692 / PAO1 / 1C / PRS 101 / LMG12228)); experiment: Modulation of Pseudomonas aeruginosa lacZ-fused lasI expressed in Escherichia coli DH5alpha co-expressing pBAD-lasR assessed as 3-oxo-C12-AHL-induced effect at 0.93 mM after 3 hrs by beta-galactosidase assay relative to control; how it was run: as §1
[5] = target: 3-(3-hydroxydecanoyloxy)decanoate synthase (Pseudomonas aeruginosa (strain ATCC 15692 / PAO1 / 1C / PRS 101 / LMG12228)) (UniProt Q51559); experiment: Modulation of Pseudomonas aeruginosa lacZ-fused rhlA expressed in Escherichia coli DH5alpha co-expressing Ptac-rhlR assessed as C4-AHL-induced effect at 0.23 mM after 4 hrs by beta-galactosidase assay relative to control
How it was run: (§2)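 rhl reporter: E. coli DH5α carrying pECP61.5 (Ptac-rhlR, PrhlA-lacZ) was grown overnight in LB with ampicillin (100 μg/ml) only, then diluted to OD600 0.150. It was induced with 1 mM IPTG, and 2 μM C4-HSL plus compound or DMSO were added at OD600 1.0. Cultures were shaken 4 h at 37 °C. β-Galactosidase activity was read in Miller units as % of the solvent sample. Triplicates per biological replicate, at least two repeats; paired two-tailed t-test.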

[6] = target: 3-(3-hydroxydecanoyloxy)decanoate synthase (Pseudomonas aeruginosa (strain ATCC 15692 / PAO1 / 1C / PRS 101 / LMG12228)) (UniProt Q51559); experiment: Modulation of Pseudomonas aeruginosa lacZ-fused rhlA expressed in Escherichia coli DH5alpha co-expressing Ptac-rhlR assessed as C4-AHL-induced effect at 0.47 mM after 4 hrs by beta-galactosidase assay relative to control; how it was run: as §2
[7] = target: 3-(3-hydroxydecanoyloxy)decanoate synthase (Pseudomonas aeruginosa (strain ATCC 15692 / PAO1 / 1C / PRS 101 / LMG12228)) (UniProt Q51559); experiment: Modulation of Pseudomonas aeruginosa lacZ-fused rhlA expressed in Escherichia coli DH5alpha co-expressing Ptac-rhlR assessed as C4-AHL-induced effect at 0.70 mM after 4 hrs by beta-galactosidase assay relative to control
How it was run: (§3)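 E. coli DH5α carrying pECP61.5 (Ptac-rhlR, PrhlA-lacZ), grown overnight in LB with ampicillin 100 μg/ml and diluted to OD600 0.150. At OD600 1.0, 1 mM IPTG, 2 μM C4-HSL and compound or DMSO were added. Cultures were shaken 4 h at 37 °C, then β-galactosidase was read in Miller units. Activity is % of solvent sample, from triplicates per biological replicate, with at least two repeats.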

[8] = target: 3-(3-hydroxydecanoyloxy)decanoate synthase (Pseudomonas aeruginosa (strain ATCC 15692 / PAO1 / 1C / PRS 101 / LMG12228)) (UniProt Q51559); experiment: Modulation of Pseudomonas aeruginosa lacZ-fused rhlA expressed in Escherichia coli DH5alpha co-expressing Ptac-rhlR assessed as C4-AHL-induced effect at 0.93 mM after 4 hrs by beta-galactosidase assay relative to control; how it was run: as §3
[9] = target: T1, Acyl-homoserine-lactone synthase (Pseudomonas aeruginosa (strain ATCC 15692 / PAO1 / 1C / PRS 101 / LMG12228)); experiment: Modulation of Pseudomonas aeruginosa lacZ-fused lasI expressed in Escherichia coli DH5alpha co-expressing pBAD-lasR assessed as 3-oxo-C12-AHL-induced effect at 0.17 mM after 3 hrs by beta-galactosidase assay relative to control; how it was run: as §1
[10] = target: T1, Acyl-homoserine-lactone synthase (Pseudomonas aeruginosa (strain ATCC 15692 / PAO1 / 1C / PRS 101 / LMG12228)); experiment: Modulation of Pseudomonas aeruginosa lacZ-fused lasI expressed in Escherichia coli DH5alpha co-expressing pBAD-lasR assessed as 3-oxo-C12-AHL-induced effect at 0.33 mM after 3 hrs by beta-galactosidase assay relative to control; how it was run: as §1
[11] = target: T1, Acyl-homoserine-lactone synthase (Pseudomonas aeruginosa (strain ATCC 15692 / PAO1 / 1C / PRS 101 / LMG12228)); experiment: Modulation of Pseudomonas aeruginosa lacZ-fused lasI expressed in Escherichia coli DH5alpha co-expressing pBAD-lasR assessed as 3-oxo-C12-AHL-induced effect at 0.50 mM after 3 hrs by beta-galactosidase assay relative to control; how it was run: as §1
[12] = target: T1, Acyl-homoserine-lactone synthase (Pseudomonas aeruginosa (strain ATCC 15692 / PAO1 / 1C / PRS 101 / LMG12228)); experiment: Modulation of Pseudomonas aeruginosa lacZ-fused lasI expressed in Escherichia coli DH5alpha co-expressing pBAD-lasR assessed as 3-oxo-C12-AHL-induced effect at 0.66 mM after 3 hrs by beta-galactosidase assay relative to control; how it was run: as §1
[13] = target: 3-(3-hydroxydecanoyloxy)decanoate synthase (Pseudomonas aeruginosa (strain ATCC 15692 / PAO1 / 1C / PRS 101 / LMG12228)) (UniProt Q51559); experiment: Modulation of Pseudomonas aeruginosa lacZ-fused rhlA expressed in Escherichia coli DH5alpha co-expressing Ptac-rhlR assessed as C4-AHL-induced effect at 0.17 mM after 4 hrs by beta-galactosidase assay relative to control; how it was run: as §2
[14] = target: 3-(3-hydroxydecanoyloxy)decanoate synthase (Pseudomonas aeruginosa (strain ATCC 15692 / PAO1 / 1C / PRS 101 / LMG12228)) (UniProt Q51559); experiment: Modulation of Pseudomonas aeruginosa lacZ-fused rhlA expressed in Escherichia coli DH5alpha co-expressing Ptac-rhlR assessed as C4-AHL-induced effect at 0.33 mM after 4 hrs by beta-galactosidase assay relative to control; how it was run: as §2
[15] = target: 3-(3-hydroxydecanoyloxy)decanoate synthase (Pseudomonas aeruginosa (strain ATCC 15692 / PAO1 / 1C / PRS 101 / LMG12228)) (UniProt Q51559); experiment: Modulation of Pseudomonas aeruginosa lacZ-fused rhlA expressed in Escherichia coli DH5alpha co-expressing Ptac-rhlR assessed as C4-AHL-induced effect at 0.50 mM after 4 hrs by beta-galactosidase assay relative to control; how it was run: as §2
[16] = target: 3-(3-hydroxydecanoyloxy)decanoate synthase (Pseudomonas aeruginosa (strain ATCC 15692 / PAO1 / 1C / PRS 101 / LMG12228)) (UniProt Q51559); experiment: Modulation of Pseudomonas aeruginosa lacZ-fused rhlA expressed in Escherichia coli DH5alpha co-expressing Ptac-rhlR assessed as C4-AHL-induced effect at 0.66 mM after 4 hrs by beta-galactosidase assay relative to control; how it was run: as §3
[17] = target: T2, Transcriptional activator protein LasR (Pseudomonas aeruginosa (strain ATCC 15692 / PAO1 / 1C / PRS 101 / LMG12228), UniProt P25084); experiment: Inhibition of Pseudomonas aeruginosa LasR
T2 sequence (P25084 whole entry): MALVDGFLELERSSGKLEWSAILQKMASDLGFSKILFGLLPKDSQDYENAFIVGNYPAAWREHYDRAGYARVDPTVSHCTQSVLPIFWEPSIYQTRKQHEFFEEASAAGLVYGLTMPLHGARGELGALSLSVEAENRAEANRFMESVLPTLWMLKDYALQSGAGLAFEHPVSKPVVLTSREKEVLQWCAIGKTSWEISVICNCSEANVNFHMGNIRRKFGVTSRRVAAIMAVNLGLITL

[18] = target: T1, Acyl-homoserine-lactone synthase (Pseudomonas aeruginosa (strain ATCC 15692 / PAO1 / 1C / PRS 101 / LMG12228)); experiment: Modulation of Pseudomonas aeruginosa lacZ-fused lasI expressed in Escherichia coli DH5alpha co-expressing pBAD-lasR assessed as 3-oxo-C12-AHL-induced effect at 0.52 mM after 3 hrs by beta-galactosidase assay relative to control; how it was run: as §1
[19] = target: 3-(3-hydroxydecanoyloxy)decanoate synthase (Pseudomonas aeruginosa (strain ATCC 15692 / PAO1 / 1C / PRS 101 / LMG12228)) (UniProt Q51559); experiment: Modulation of Pseudomonas aeruginosa lacZ-fused rhlA expressed in Escherichia coli DH5alpha co-expressing Ptac-rhlR assessed as C4-AHL-induced effect at 0.34 mM after 4 hrs by beta-galactosidase assay relative to control; how it was run: as §2
[20] = target: T1, Acyl-homoserine-lactone synthase (Pseudomonas aeruginosa (strain ATCC 15692 / PAO1 / 1C / PRS 101 / LMG12228)); experiment: Modulation of Pseudomonas aeruginosa lacZ-fused lasI expressed in Escherichia coli DH5alpha co-expressing pBAD-lasR assessed as 3-oxo-C12-AHL-induced effect at 0.69 mM after 3 hrs by beta-galactosidase assay relative to control; how it was run: as §1
[21] = target: 3-(3-hydroxydecanoyloxy)decanoate synthase (Pseudomonas aeruginosa (strain ATCC 15692 / PAO1 / 1C / PRS 101 / LMG12228)) (UniProt Q51559); experiment: Modulation of Pseudomonas aeruginosa lacZ-fused rhlA expressed in Escherichia coli DH5alpha co-expressing Ptac-rhlR assessed as C4-AHL-induced effect at 0.69 mM after 4 hrs by beta-galactosidase assay relative to control; how it was run: as §3
[22] = target: T1, Acyl-homoserine-lactone synthase (Pseudomonas aeruginosa (strain ATCC 15692 / PAO1 / 1C / PRS 101 / LMG12228)); experiment: Modulation of Pseudomonas aeruginosa lacZ-fused lasI expressed in Escherichia coli DH5alpha co-expressing pBAD-lasR assessed as 3-oxo-C12-AHL-induced effect at 0.34 mM after 3 hrs by beta-galactosidase assay relative to control; how it was run: as §1
[23] = target: 3-(3-hydroxydecanoyloxy)decanoate synthase (Pseudomonas aeruginosa (strain ATCC 15692 / PAO1 / 1C / PRS 101 / LMG12228)) (UniProt Q51559); experiment: Modulation of Pseudomonas aeruginosa lacZ-fused rhlA expressed in Escherichia coli DH5alpha co-expressing Ptac-rhlR assessed as C4-AHL-induced effect at 0.52 mM after 4 hrs by beta-galactosidase assay relative to control; how it was run: as §2

SMILES: CCCCCCSC[C@@H]1CCC(=O)N1
Activity [1]: 106%
Activity [2]: 87%
Activity [3]: 74%
Activity [4]: 61%
Activity [5]: 126%
Activity [6]: 126%
Activity [7]: 130%
Activity [8]: 145%

SMILES: CCCCCCCCCCCC(=O)N[C@H]1CCOC1=O
IC50 [17]: 0.04 µM

SMILES: CCCCCCCCCC(=O)CC(=O)NC1CCCCC1=O (stereo unspecified)
IC50 [17]: 10 µM

More lines, now with the values ahead:

Activity [9]: 72%
Activity [10]: 56%
Activity [11]: 45%
Activity [12]: 34%
Activity [13]: 98%
Activity [14]: 93%
Activity [15]: 91%
Activity [16]: 96%
SMILES: CCCCCCCCCCCCSC[C@@H]1CCC(O)N1 (mixture of isomers)

Activity [9]: 78%
Activity [18]: 71%
Activity [19]: 127%
Activity [20]: 53%
Activity [21]: 121%
Activity [22]: 78%
Activity [13]: 98%
Activity [23]: 116%
SMILES: CCCCCCCCCSC[C@H]1NC(O)[C@H](O)[C@@H]1O (mixture of isomers)
